The source of these data is ChEMBL document CHEMBL4715759, “Synthesis, biological evaluation and molecular modeling study of thiadiazolo[3,2-a][1,3]diazepine analogues of HIE-124 as a new class of short acting hypnotics” (Eur J Med Chem, 2016).

Calls of active or inactive are those of the source. The calls are words filed in the database; no cut-off is given here.

Series [1] has as its system Mus musculus. In words: Hypnotic activity in mouse assessed as onset of sleep time at 0.05 mmol/Kg, ip in presence of 0.06 mmole/kg thiopenetal by righting reflex. Format: functional. Summed up: (§1)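 Mice received a test compound (0.03–0.06 mmol/kg) together with thiopental sodium (0.06 mmol/kg), both i.p. Vehicle was DMSO (up to 1 ml/kg), or 0.25% aqueous sodium carboxymethylcellulose suspension for larger doses (up to 10 ml/kg). Each mouse was kept under a 30-cm glass funnel and watched visually and on video. Sleep onset was timed. Duration ended when the righting reflex was regained 3 times within one minute. n=6.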

Series [2] deals with Mus musculus. The series can be described thus: Hypnotic activity in mouse assessed as onset of sleep time at 0.06 mmol/Kg, ip in presence of 0.06 mmole/kg thiopenetal by righting reflex. It counts as functional. Summed up:
as §1

The test system of series [3] is Mus musculus. The series can be described thus: Hypnotic activity in mouse assessed as onset of sleep time at 0.4 mmol/Kg, ip by righting reflex. Format: functional. In outline:
(§2)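 Mice were first checked for an intact righting reflex. Single i.p. doses of 0.2–2 mmol/kg were given in DMSO (up to 1 ml/kg), or as a 0.25% aqueous carboxymethylcellulose suspension (up to 10 ml/kg) for larger doses, with vehicle controls. Each mouse was placed under a 30-cm glass funnel and monitored visually and by video. Onset of sleep was timed. Duration ended at regain of the righting reflex 3 times within 1 min. Minimal effective dose recorded; n=6.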

The subject of series [4] is Mus musculus. In words: Hypnotic activity in mouse assessed as duration of sleep time at 0.4 mmol/Kg, ip by righting reflex. Format: functional. In outline: as §2
Series [5] relates to Mus musculus. The series can be described thus: Hypnotic activity in mouse assessed as duration of sleep time at 0.05 mmol/Kg, ip in presence of 0.06 mmole/kg thiopenetal by righting reflex. It counts as functional. Summed up: as §1
Series [6] is described as follows: Therapeutic Index, ratio of LD50 of Toxicity in iv dosed mouse to minimum effective hypnotic dose in mouse. Format: organism-based. As to conditions: in vivo, read-out: TI.
The subject of series [7] is Mus musculus. In words: Hypnotic activity in mouse assessed as duration of sleep time at 0.06 mmol/Kg, ip in presence of 0.06 mmole/kg thiopenetal by righting reflex. Format: functional. In outline:
as §1

For series [8], the system named is Mus musculus. In words: Hypnotic activity in mouse assessed as onset of sleep time at 1.6 mmol/Kg, ip by righting reflex. It counts as functional. Summed up: as §2
Series [9] has as its system Mus musculus. In words: Hypnotic activity in mouse assessed as duration of sleep time at 1.6 mmol/Kg, ip by righting reflex. Format: functional, organism-based. Summed up: as §2
Series [10] relates to Mus musculus. The series can be described thus: Hypnotic activity in mouse assessed as duration of sleep time at 0.03 mmol/Kg, ip in presence of 0.06 mmole/kg thiopenetal by righting reflex. It counts as functional. In outline:
as §1

Series [11] concerns Mus musculus. In words: Hypnotic activity in mouse assessed as onset of sleep time at 0.03 mmol/Kg, ip in presence of 0.06 mmole/kg thiopenetal by righting reflex. It counts as functional. In outline: as §1
Series [12] deals with Mus musculus. The series can be described thus: Hypnotic activity in mouse assessed as duration of sleep time at 0.8 mmol/Kg, ip by righting reflex. Format: functional. Summed up: as §2
The test system of series [13] is Mus musculus. The series can be described thus: Hypnotic activity in mouse assessed as onset of sleep time at 0.8 mmol/Kg, ip by righting reflex. Format: functional. In outline: as §2
The test system of series [14] is Mus musculus. The series can be described thus: Hypnotic activity in mouse assessed as duration of sleep time at 0.2 mmol/Kg, ip by righting reflex. It counts as functional. Summed up: (§3)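 Mice screened for intact righting reflex, then dosed i.p. (0.2–2 mmol/kg range; DMSO up to 1 ml/kg, or larger doses suspended in 0.25% aqueous Na-CMC up to 10 ml/kg). Each mouse was held under a 30-cm glass funnel and monitored visually and by video. Onset was recorded at loss of righting reflex. Sleep ended when the reflex was regained 3 times within one minute. n=6.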

Series [15] concerns Mus musculus. In words: Hypnotic activity in mouse assessed as onset of sleep time at 0.2 mmol/Kg, ip by righting reflex. It counts as functional. In outline: as §3
Series [16] deals with Mus musculus. In words: Hypnotic activity in mouse assessed as onset of sleep time at 1 mmol/Kg, ip by righting reflex. It counts as functional. Summed up:
as §2

Series [17] concerns Mus musculus. The series can be described thus: Hypnotic activity in mouse assessed as duration of sleep time at 1 mmol/Kg, ip by righting reflex. Format: functional. In outline: as §2

Turning to `O=C1CCCN2N=C(c3ccccc3)SC2=N1`, the Time with Mus musculus [1] was determined as 15 min; with Mus musculus [2], 7.5 min; in the series on Mus musculus [3], 6.4 min; in the series on Mus musculus [4], 94.8 min; in the series on Mus musculus [5], 5 min; with Mus musculus [7] it was 62.5 min. Moreover, in series [6], the selectivity ratio came out at 6.62.
For the compound `Cc1ccc(C2=NN3CCCC(=O)N=C3S2)cc1`, the Time in the series on Mus musculus [8] is listed as 20 min. The outcome in the series with Mus musculus [9] was inactive. Moreover, in [6], the selectivity ratio came out at 1.25.
Turning to `O=C1CCCN2N=C(c3ccc(Br)cc3)SC2=N1`, the Time turned out to be 75 min in the series with Mus musculus [10], 43.4 min with Mus musculus [3] and 3.1 min in the series with Mus musculus [11]. Moreover, the outcome in the series on Mus musculus [4] was inactive. For the same compound, in series [6], the selectivity ratio worked out at 1.5.
Consider `O=C1CCCN2N=C(C(F)(F)F)SC2=N1`, for which the Time in the series on Mus musculus [12] and in the series with Mus musculus [13] was 14 min each time. Also, the selectivity ratio in series [6] is 3.32.
With `CCCC(C)C1(CC)C(=O)[N-]C(=S)NC1=O.[Na+]` (centres undefined) [THIOPENTAL SODIUM], the Time is 45 min with Mus musculus [14] and 2 min in the series with Mus musculus [15]. Further, in [6], the selectivity ratio turned out to be 6.1.
As for `CC1=NN2CCCC(=O)N=C2S1`, the Time with Mus musculus [16] is recorded as 25 min; in the series on Mus musculus [17], 6 min. In addition, the selectivity ratio in [6] is 3.55.
